{
  "source": "paper PMC7218920",
  "about": "(Science translational medicine, 2019)",
  "key": {"soluble GC": {"system": "soluble GC", "experiment": "HEK-293 cells expressing cGMP-sensor alone", "type": "cell-based, human", "procedure,_shortened": "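HEK-293 cells carrying the GloSensor cGMP luciferase reporter (pGS-40F), either transiently transfected or as a stable control line, with no NPR1. Luminescence from GloSensor reagent was read in real time after media, SNP (333 μM; a soluble GC activator) or hNPPA, hNPPB or NPPC (10 nM each). The stable line also received SNP and peptide concentration series. Transient time courses were run in triplicate.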"}, "hNPR1": {"molecular_target": "T1, hNPR1 (Homo sapiens, UniProt P16066)", "T1 sequence (P16066 33-1061)": "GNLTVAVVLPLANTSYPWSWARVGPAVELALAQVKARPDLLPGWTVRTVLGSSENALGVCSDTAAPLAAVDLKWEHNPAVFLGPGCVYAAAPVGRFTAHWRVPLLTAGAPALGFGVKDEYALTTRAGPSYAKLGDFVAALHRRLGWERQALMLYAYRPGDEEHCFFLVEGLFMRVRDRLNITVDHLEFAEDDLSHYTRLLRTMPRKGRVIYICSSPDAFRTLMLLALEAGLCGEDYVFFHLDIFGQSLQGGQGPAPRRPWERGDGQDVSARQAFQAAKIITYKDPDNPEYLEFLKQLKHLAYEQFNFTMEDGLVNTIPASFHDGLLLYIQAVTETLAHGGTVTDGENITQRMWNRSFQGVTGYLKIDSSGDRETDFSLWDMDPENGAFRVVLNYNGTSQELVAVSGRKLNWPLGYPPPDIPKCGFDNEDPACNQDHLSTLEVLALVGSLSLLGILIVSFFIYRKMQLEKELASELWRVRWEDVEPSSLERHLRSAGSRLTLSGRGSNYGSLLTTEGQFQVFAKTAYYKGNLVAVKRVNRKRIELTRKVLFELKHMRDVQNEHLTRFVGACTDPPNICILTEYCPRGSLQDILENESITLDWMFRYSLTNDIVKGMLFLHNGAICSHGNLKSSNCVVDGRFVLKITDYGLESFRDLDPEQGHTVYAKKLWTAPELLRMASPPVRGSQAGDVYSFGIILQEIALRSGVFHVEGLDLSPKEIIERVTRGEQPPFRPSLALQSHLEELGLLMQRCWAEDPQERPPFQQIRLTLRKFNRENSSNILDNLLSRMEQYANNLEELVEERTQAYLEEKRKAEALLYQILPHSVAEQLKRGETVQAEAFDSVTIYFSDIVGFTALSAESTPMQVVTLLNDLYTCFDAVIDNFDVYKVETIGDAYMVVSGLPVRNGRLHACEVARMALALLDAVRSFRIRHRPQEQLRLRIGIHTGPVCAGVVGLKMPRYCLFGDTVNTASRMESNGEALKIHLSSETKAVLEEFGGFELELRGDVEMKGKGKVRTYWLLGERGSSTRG", "experiment": "HEK-hNPR1-cGMP-sensor cells, qHTS cell-based assay", "details": "stable cell-line", "procedure,_shortened": "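A stable HEK-293 line expressing hNPR1 plus the GloSensor cGMP reporter (pGS-40F) was stimulated with hNPPA, hNPPB or NPPC for time courses (10 nM each) and concentration-response. For qHTS, luminescence was read before and 30 min after agonist addition. Compounds were screened at six log concentrations and confirmed at 8 concentrations. Counter-screens covered luciferase interference, cytotoxicity and SNP-stimulated cGMP-sensor-only cells.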"}},
  "data": [
    {"substance": "hNPPB: human natriuretic polypeptide b, NPR1 agonist", "values": [
      {"measurement": "response of stable cGMP-reporter cells", "setting": "soluble GC; stable cGMP-sensor control cell-line", "value": "lacked responses"},
      {"measurement": "luciferase activity / cGMP in cGMP reporter cells", "setting": "soluble GC; transient cGMP-sensor, SNP 333 μM, peptides 10 nM", "value": "did not increase cGMP"},
      {"measurement": "response of hNPR1-cGMP-reporter cells", "setting": "hNPR1", "value": "with appropriate potencies"}
    ]}
  ]
}
